Values after ≈ are worked out from the molar mass of the structure shown.
Key:
Plasmodium falciparum [1] = experiment: Antimalarial effect as schizonticidal activity against chloroquine-sensitive Plasmodium falciparum 3D7 after 40 hrs; details: 3D7, 40 h
[2] = Selectivity index, ratio of CC50 for african green monkey (Cercopithecus aethiops) Vero cells to IC50 for Plasmodium falciparum 3D7; type: functional
Plasmodium falciparum [3] = experiment: Antimalarial activity against chloroquine-sensitive Plasmodium falciparum 3D7 infected erythrocytes after 72 hrs by MSF assay; details: 3D7, 72 h
Plasmodium yoelii [4] = experiment: Antimalarial activity as parasitaemia after 28 days against chloroquine-resistant Plasmodium yoelii N67 infected Swiss mice (Mus musculus) at 50 mg/kg peroral dose over 4 days; type: functional; details: route oral
In short: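 Swiss mice (25 g, either sex, n=5) infected on day 0 with 1 × 10⁶ P. yoelii N67 chloroquine-resistant parasitized cells. Test compounds were given orally as an aqueous suspension at 50 mg/kg from day 0 to 3; vehicle controls were run alongside. Parasitaemia was counted on tail-vein thin smears on days 4, 7, 14, 21 and 28, or until death.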

Plasmodium yoelii [5] = experiment: Antimalarial activity as parasitaemia after 28 days against chloroquine-resistant Plasmodium yoelii N67 infected Swiss mice (Mus musculus) at 50 mg/kg peroral dose over 7 days; type: functional; details: route oral

SMILES | MIC (Plasmodium falciparum [1]) [µg/mL] | Selectivity Index [2] | IC50 (Plasmodium falciparum [3]) [µg/mL] | Activity (Plasmodium yoelii [4]) [%] | Activity (Plasmodium yoelii [5]) [%]
Cc1cc(NC(=O)c2ccccc2)c2cc(NC(=O)Nc3cccc(Cl)c3C)ccc2n1 | 50 (≈ 112 µM) | – | – | – | –
CC(=O)c1cccc(NC(=O)Nc2ccc3nc(C)cc(NC(=O)c4cccc(Cl)c4)c3c2)c1 | 10 (≈ 21.1 µM) | – | – | – | –
Cc1cc(NC(=O)c2cccc(Cl)c2)c2cc(NC(=O)Nc3cccc(F)c3)ccc2n1 | > 50 | – | – | – | –
CC(=O)Nc1cc(C)nc2ccc(NC(=O)Nc3ccc(Cl)cc3)cc12 | 10 (≈ 27.1 µM) | – | – | – | –
Cc1cc(NC(=O)c2ccccc2Cl)c2cc(NC(=O)Nc3cc(Cl)cc(Cl)c3)ccc2n1 | – | 505 | 0.0217 (≈ 0.0434 µM) | – | –
Cc1cc(NC(=O)c2cccc(Cl)c2)c2cc(NC(=O)Nc3ccc(Cl)c(C(F)(F)F)c3)ccc2n1 | > 10 | – | – | – | –
Cc1cc(NC(=O)c2ccccc2Cl)c2cc(NC(=O)Nc3cccc(F)c3)ccc2n1 | 2 (≈ 4.46 µM) | – | – | – | –
Cc1cc(NC(=O)c2ccccc2Cl)c2cc(NC(=O)Nc3cccc(Cl)c3C)ccc2n1 | 10 (≈ 20.9 µM) | – | – | – | –
Cc1cc(NC(=O)c2ccccc2Cl)c2cc(NC(=O)Nc3cccc(C#N)c3)ccc2n1 | 1 (≈ 2.19 µM) | 2401.9 | 0.0284 (≈ 0.0623 µM) | 6.05 | 12.11
Cc1cc(NC(=O)c2ccccc2)c2cc(NC(=O)Nc3cccc(C(F)(F)F)c3)ccc2n1 | 10 (≈ 21.5 µM) | – | – | – | –
CC(=O)c1cccc(NC(=O)Nc2ccc3nc(C)cc(NC(=O)CN4CCCCC4)c3c2)c1 | – | 214.4 | – | – | –
Cc1cc(NC(=O)c2cccc(Cl)c2)c2cc(NC(=O)Nc3cccc(C(F)(F)F)c3)ccc2n1 | – | 6014.2 | 0.0099 (≈ 0.0198 µM) | – | –
Cc1cc(NC(=O)CN2CCN(C)CC2)c2cc(NC(=O)Nc3cccc(C#N)c3)ccc2n1 | 2 (≈ 4.37 µM) | – | – | – | –
Cc1cc(NC(=O)CN2CCN(C)CC2)c2cc(NC(=O)Nc3cccc(F)c3)ccc2n1 | 10 (≈ 22.2 µM) | – | – | – | –
CC(=O)Nc1cc(C)nc2ccc(NC(=O)Nc3ccc(C(C)=O)cc3)cc12 | 10 (≈ 26.6 µM) | – | – | – | –
Cc1cc(NC(=O)c2ccccc2Cl)c2cc(NC(=O)Nc3ccc(Cl)cc3)ccc2n1 | 2 (≈ 4.3 µM) | – | – | – | –
CC(=O)c1ccc(NC(=O)Nc2ccc3nc(C)cc(NC(=O)c4ccccc4Cl)c3c2)cc1 | 2 (≈ 4.23 µM) | – | – | 3.03 | 5.98

SMILES | MIC (Plasmodium falciparum [1]) [µg/mL] | Selectivity Index [2] | IC50 (Plasmodium falciparum [3]) [µg/mL] | Activity (Plasmodium yoelii [4]) [%] | Activity (Plasmodium yoelii [5]) [%]
Cc1cc(NC(=O)c2ccccc2)c2cc(NC(=O)Nc3ccc(F)c(Cl)c3)ccc2n1 | 10 (≈ 22.3 µM) | – | – | – | –
CC(=O)c1ccc(NC(=O)Nc2ccc3nc(C)cc(NC(=O)CN4CCN(C)CC4)c3c2)cc1 | 1 (≈ 2.11 µM) | – | 0.014 (≈ 0.0295 µM) | – | –
Cc1cc(NC(=O)CN2CCN(C)CC2)c2cc(NC(=O)Nc3ccc(F)cc3)ccc2n1 | 2 (≈ 4.44 µM) | – | – | – | –
Cc1cc(NC(=O)c2ccccc2Cl)c2cc(NC(=O)Nc3cccc(Cl)c3)ccc2n1 | 0.5 (≈ 1.07 µM) | 32.1 | 0.22 (≈ 0.472 µM) | 4.23 | 9.77
CC(=O)c1cccc(NC(=O)Nc2ccc3nc(C)cc(NC(=O)c4ccccc4Cl)c3c2)c1 | 2 (≈ 4.23 µM) | – | – | – | –
CCN(CC)CCCC(C)Nc1ccnc2cc(Cl)ccc12 (configuration not stated) [CHLOROQUINE] | 0.015 (≈ 0.0469 µM) | – | – | – | –
CC(=O)Nc1cc(C)nc2ccc(NC(=O)Nc3ccc(C)c(Cl)c3)cc12 | 50 (≈ 131 µM) | – | – | – | –
CCN1CCN(CC(=O)Nc2cc(C)nc3ccc(NC(=O)Nc4cccc(C(F)(F)F)c4)cc23)CC1 | 0.5 (≈ 0.972 µM) | – | 0.028 (≈ 0.0544 µM) | – | –
Cc1cc(NC(=O)c2ccccc2)c2cc(NC(=O)Nc3ccc(Cl)c(Cl)c3)ccc2n1 | 1 (≈ 2.15 µM) | – | 0.0109 (≈ 0.0234 µM) | – | –
Cc1cc(NC(=O)c2ccco2)c2cc(NC(=O)Nc3ccc(Cl)c(C(F)(F)F)c3)ccc2n1 | – | 713.3 | 0.0099 (≈ 0.0203 µM) | – | –
Cc1cc(NC(=O)c2ccco2)c2cc(NC(=O)Nc3ccc(Cl)cc3)ccc2n1 | 0.5 (≈ 1.19 µM) | 3909.5 | 0.0139 (≈ 0.033 µM) | 2.95 | 13.2
CC(=O)c1cccc(NC(=O)Nc2ccc3nc(C)cc(NC(=O)CN4CCN(C)CC4)c3c2)c1 | 0.5 (≈ 1.05 µM) | 524.5 | 0.146 (≈ 0.308 µM) | – | –
Cc1cc(NC(=O)c2cccc(Cl)c2)c2cc(NC(=O)Nc3cccc(Cl)c3C)ccc2n1 | 1 (≈ 2.09 µM) | 184.5 | 0.034 (≈ 0.0709 µM) | – | –
Cc1cc(NC(=O)CN2CCCCC2)c2cc(NC(=O)Nc3cc(Cl)cc(Cl)c3)ccc2n1 | 0.5 (≈ 1.03 µM) | 396.9 | 0.0288 (≈ 0.0592 µM) | – | –
Cc1cc(NC(=O)c2ccco2)c2cc(NC(=O)Nc3cc(Cl)cc(Cl)c3)ccc2n1 | 2 (≈ 4.39 µM) | – | – | – | –
CC(=O)Nc1cc(C)nc2ccc(NC(=O)Nc3cc(Cl)cc(Cl)c3)cc12 | 2 (≈ 4.96 µM) | – | – | – | –
Cc1cc(NC(=O)c2ccccc2Cl)c2cc(NC(=O)Nc3ccc(Cl)c(Cl)c3)ccc2n1 | 1 (≈ 2 µM) | 16.8 | 0.194 (≈ 0.389 µM) | – | –

Reference: ChEMBL document CHEMBL1139333, “Search for new pharmacophores for antimalarial activity. Part I: synthesis and antimalarial activity of new 2-methyl-6-ureido-4-quinolinamides” (Bioorg Med Chem, 2009)
